Laboratory results reported in ChEMBL document CHEMBL4364238, “Discovery of BNC375, a Potent, Selective, and Orally Available Type I Positive Allosteric Modulator of α7 nAChRs” (ACS Med Chem Lett, 2019).
Values after ≈ are worked out from the molar mass of the structure shown. Active and inactive are the calls of the source. No cut-off for these calls is given here.

Tests used:
[1] = target: Neuronal acetylcholine receptor subunit alpha-7 (Rattus norvegicus) (UniProt Q05941); experiment: Positive allosteric modulator activity at rat alpha7 nAChR expressed in GH4C1 cells assessed as potentiation of acetylcholine response at 3 uM at -70 mV holding potential preincubated for 30 secs followed by co-application with acetylcholine by automated patch clamp assay; assay type: cell-based
Sequence of Neuronal acetylcholine receptor subunit alpha-7 (Rattus norvegicus) (Q05941 whole entry): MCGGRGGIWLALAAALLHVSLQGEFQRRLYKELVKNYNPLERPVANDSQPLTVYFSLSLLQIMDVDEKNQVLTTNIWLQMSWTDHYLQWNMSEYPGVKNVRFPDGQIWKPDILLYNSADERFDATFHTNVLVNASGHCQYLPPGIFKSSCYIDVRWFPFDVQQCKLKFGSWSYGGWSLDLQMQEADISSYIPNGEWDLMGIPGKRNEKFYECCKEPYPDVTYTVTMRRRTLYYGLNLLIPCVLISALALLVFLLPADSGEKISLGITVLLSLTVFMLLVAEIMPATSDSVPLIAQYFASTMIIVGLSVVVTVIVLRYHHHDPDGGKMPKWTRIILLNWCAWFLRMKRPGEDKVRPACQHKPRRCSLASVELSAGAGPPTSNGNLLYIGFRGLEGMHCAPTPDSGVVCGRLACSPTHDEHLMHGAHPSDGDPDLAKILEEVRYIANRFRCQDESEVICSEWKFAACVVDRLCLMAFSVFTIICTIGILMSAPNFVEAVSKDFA
Summary of the method: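 Automated planar patch clamp on stable GH4C1 (rat) cell lines expressing rat α7 nAChR; test compound at 3 μM with an EC₂₀ acetylcholine challenge; percent change in peak current versus acetylcholine alone taken as P₃.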

[2] = Oral bioavailability in Sprague-Dawley rat; assay type: ADME, organism-based; conditions: in vivo
Mus musculus [3] = experiment: Reversal of scopolamine-induced memory impairment in mouse assessed as increase in spontaneous alteration at 3 mg/kg, po administered with compond and scopolamine at 60 mins and 30 mins respectively prior to test by T-maze test; assay type: functional; conditions: read-out: INH
Summary of the method: (§1)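 Mouse T-maze continuous alternation task with scopolamine-induced impairment of spontaneous alternation; compound given orally in saline-based vehicle with 25% Cremophor ELP over 0.003–10.0 mg/kg; group means compared by one-way ANOVA then Fisher's PLSD, p < 0.05 significant.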

Mus musculus [4] = experiment: Reversal of scopolamine-induced memory impairment in mouse assessed as increase in spontaneous alteration at 0.003 mg/kg, po administered with compond and scopolamine at 60 mins and 30 mins respectively prior to test by T-maze test; assay type: functional; summary of the method: as §1
[5] = Solubility of the compound at pH 6.5; assay type: physicochemical; conditions: buffer
[6] = Stability in human liver microsomes assessed as hepatic extraction ratio at 1 uM measured for 45 mins by LC-MS/MS analysis; assay type: ADME, Microsome; conditions: read-out: ERH
Mus musculus [7] = experiment: Reversal of scopolamine-induced memory impairment in mouse assessed as increase in spontaneous alteration at 1 mg/kg, po administered with compond and scopolamine at 60 mins and 30 mins respectively prior to test by T-maze test; assay type: functional; conditions: read-out: INH; summary of the method: as §1
[8] = Dose normalized AUC (0 to infinity) in Sprague-Dawley rat at 4 mg/kg administered as single IV bolus dose; assay type: ADME, organism-based; conditions: in vivo
Summary of the method: (§2)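 Single IV bolus of 4.0 mg/kg in male Sprague–Dawley rats; dosing solution 1.1 mg/mL in saline-based vehicle with 0.1 M hydroxypropyl-β-cyclodextrin and 10% (v/v) DMSO; plasma pharmacokinetic parameters derived.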

Mus musculus [9] = experiment: Reversal of scopolamine-induced memory impairment in mouse assessed as increase in spontaneous alteration at 0.3 mg/kg, po administered with compond and scopolamine at 60 mins and 30 mins respectively prior to test by T-maze test; assay type: functional; summary of the method: as §1
[10] = target: Neuronal acetylcholine receptor subunit alpha-7 (Rattus norvegicus, UniProt Q05941); experiment: Positive allosteric modulatory activity at rat alpha7 nAChR expressed in GH4C1 cells assessed as potentiation of acetylcholine response at -70 mV holding potential preincubated for 30 secs followed by co-application with acetylcholine by manual patch clamp assay; assay type: cell-based
Sequence of Neuronal acetylcholine receptor subunit alpha-7 (Q05941 whole entry): as above
Summary of the method: (§3)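 Conventional manual patch-clamp with a fast-application system on stable GH4C1 cells expressing rat α7 nAChR; currents evoked by acetylcholine with and without test compound; peak-current change relative to acetylcholine alone gives potentiation (P₃ at 3 μM; concentration–response for EC₅₀ and Pmax).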

[11] = Stability in mouse liver microsomes assessed as hepatic extraction ratio at 1 uM measured for 45 mins by LC-MS/MS analysis; assay type: ADME, Microsome; conditions: read-out: ERH
[12] = Half life in Sprague-Dawley rat plasma at 4 mg/kg administered as single IV bolus dose; assay type: ADME, organism-based; summary of the method: as §2
[13] = Solubility of the compound at pH 2; assay type: physicochemical; conditions: buffer
[14] = Plasma clearance in Sprague-Dawley rat at 4 mg/kg administered as single IV bolus dose; assay type: ADME, organism-based; summary of the method: as §2
[15] = target: Neuronal acetylcholine receptor subunit alpha-7 (Rattus norvegicus) (UniProt Q05941); experiment: (§4) Positive allosteric modulatory activity at rat alpha7 nAChR expressed in GH4C1 cells assessed as AUC of potentiation of peak current at -70 mV holding potential preincubated for 30 secs followed by co-application with acetylcholine by manual patch clamp assay relative to peak current potentiation; assay type: cell-based; summary of the method: as §3
[16] = target: Neuronal acetylcholine receptor subunit alpha-7 (Rattus norvegicus) (UniProt Q05941); experiment: as §4, with “of acetylcholine response at 3 uM” for “of peak current”, “by automated” for “by manual”, “to potentiation of” for “to peak”, “current response” for “current potentiation”; assay type: cell-based
[17] = target: Neuronal acetylcholine receptor subunit alpha-7 (Rattus norvegicus) (UniProt Q05941); experiment: Positive allosteric modulatory activity at rat alpha7 nAChR expressed in GH4C1 cells assessed as potentiation of peak current at -70 mV holding potential preincubated for 30 secs followed by co-application with acetylcholine by manual patch clamp assay relative to acetylcholine-induced peak current; assay type: cell-based; summary of the method: as §3
Mus musculus [18] = experiment: Reversal of scopolamine-induced memory impairment in mouse assessed as increase in spontaneous alteration at 0.03 mg/kg, po administered with compond and scopolamine at 60 mins and 30 mins respectively prior to test by T-maze test; assay type: functional; summary of the method: as §1
[19] = Volume of distribution at steady state in Sprague-Dawley rat at 4 mg/kg administered as single IV bolus dose; assay type: ADME, organism-based; conditions: in vivo, read-out: Vdss; summary of the method: as §2
[20] = Lipophilicity, log D of the compound at pH 7.4; assay type: physicochemical; conditions: buffer
[21] = Apparent permeability in human Caco2 cells; assay type: ADME, cell-based; conditions: Caco-2
Mus musculus [22] = experiment: Reversal of scopolamine-induced memory impairment in mouse assessed as percentage of increase in spontaneous alteration at 10 mg/kg, po administered with compond and scopolamine at 60 mins snd 30 mins respectively prior to test by T-maze test; assay type: functional; conditions: read-out: INH; summary of the method: as §1
Mus musculus [23] = experiment: Reversal of scopolamine-induced memory impairment in mouse assessed as spontaneous alteration at 3 to 30 mg/kg, po administered with compond and scopolamine at 60 mins and 30 mins respectively prior to test by T-maze test; assay type: functional, organism-based
Summary of the method: (§5)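 Mouse T-maze continuous alternation task; reversal of scopolamine-induced loss of spontaneous alternation after ip or oral doses of 3 and 30 mg/kg; significant doses reported.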

[24] = target: Neuronal acetylcholine receptor subunit alpha-7 (Rattus norvegicus) (UniProt Q05941); experiment: Positive allosteric modulatory activity at rat alpha7 nAChR expressed in GH4C1 cells assessed as potentiation of acetylcholine response at 3 uM at -70 mV holding potential preincubated for 30 secs followed by co-application with acetylcholine by manual patch clamp assay; assay type: cell-based; summary of the method: as §3
Mus musculus [25] = experiment: Reversal of scopolamine-induced memory impairment in mouse assessed as increase in spontaneous alteration at 3 to 30 mg/kg, ip administered with compond and scopolamine at 60 mins snd 30 mins respectively prior to test by T-maze test; assay type: functional, organism-based; summary of the method: as §5
[26] = target: Neuronal acetylcholine receptor subunit alpha-7 (Rattus norvegicus) (UniProt Q05941); experiment: as §4, with “of acetylcholine response at 3 uM” for “of peak current”, “to potentiation of” for “to peak”, “current response” for “current potentiation”; assay type: cell-based; summary of the method: as §3

Cc1cc(F)ccc1NC[C@@H]1[C@@H](c2ccc(S(N)(=O)=O)cc2)C1(C)C
Activity [1]: 470%

COc1ccc(Cl)cc1NC[C@@H]1[C@@H](c2ccc(S(N)(=O)=O)cc2)C1(C)C
bioavailability [2]: 62%
percent reversal of scopolamine-induced memory impairment at 3 mg/kg (Mus musculus [3]): 78%
inhibition in vivo at 0.003 mg/kg (Mus musculus [4]): -9%
solubility [5]: 1.6 to 3.1 µg/mL (≈ 4.05 to 7.85 µM)
hepatic extraction ratio at 0.75 h, 1 µM [6]: 0.84
percent reversal of scopolamine-induced memory impairment (increase in spontaneous alternation) at 1 mg/kg (Mus musculus [7]): 78%
AUC/dose [8]: 1.2 µM·h/mg
inhibition in vivo at 0.3 mg/kg (Mus musculus [9]): 62%
EC50 [10]: 1900 nM
hepatic extraction ratio at 0.75 h, 1 µM [11]: 0.79
half-life [12]: 1.2 h
solubility [13]: > 100 µg/mL
clearance [14]: 35 mL/min/kg
Ratio [15]: 1.7
Ratio [16]: 3.1
Emax [17]: 1570%
inhibition in vivo at 0.03 mg/kg (Mus musculus [18]): 51%
Activity [1]: 1160%
Vd [19]: 1.8 L/kg
logD [20]: 4.2
Papp [21]: 11 ×10⁻⁶ cm/s

Cc1cc(F)c(Cl)cc1NCC1C(c2ccc(S(N)(=O)=O)cc2)C1(C)C (racemic)
Activity [1]: 9230%

Cc1cc(F)ccc1NCC1C(c2ccc(S(N)(=O)=O)cc2)C1(C)C (racemic)
Activity [1]: 8660%

CC1(C)[C@@H](CNc2ccc(F)cc2C(F)(F)F)[C@@H]1c1ccc(S(N)(=O)=O)cc1
percent reversal of scopolamine-induced memory impairment at 3 mg/kg (Mus musculus [3]): 39%
percent reversal of scopolamine-induced memory impairment (increase in spontaneous alternation) at 1 mg/kg (Mus musculus [7]): 40%
Activity [1]: 2860%
percent increase in spontaneous alternation at 10 mg/kg (Mus musculus [22]): 79%

Cc1ccc(F)cc1NC[C@H]1[C@H](c2ccc(S(N)(=O)=O)cc2)C1(C)C
Activity [1]: 17400%

CC1(C)C(CNc2ccccc2)C1c1ccc(S(N)(=O)=O)cc1 (racemic)
Activity [1]: 2570 to 9890%

COc1ccc(Cl)cc1NC(=O)c1cccc(-c2ccc(S(N)(=O)=O)cc2)c1
inhibition (Mus musculus [23]): inactive
Activity [1]: 410%

Cc1ccc(Cl)cc1NCC1C(c2ccc(S(N)(=O)=O)cc2)C1(C)C (racemic)
Activity [1]: 12300%

Cc1ccc(F)cc1NC[C@@H]1[C@@H](c2ccc(S(N)(=O)=O)cc2)C1(C)C
percent reversal of scopolamine-induced memory impairment at 3 mg/kg (Mus musculus [3]): 0%
percent reversal of scopolamine-induced memory impairment (increase in spontaneous alternation) at 1 mg/kg (Mus musculus [7]): -9%
Activity [1]: 460%
percent increase in spontaneous alternation at 10 mg/kg (Mus musculus [22]): 10%

CC1(C)C(CNc2cc(F)ccc2OC(F)(F)F)C1c1ccc(S(N)(=O)=O)cc1 (racemic)
Activity [1]: 2440%

COc1ccc(Cl)cc1NC(=O)C1C(c2ccc(S(N)(=O)=O)cc2)C1(C)C (racemic)
solubility [5]: 3.1 to 6.3 µg/mL (≈ 7.58 to 15.4 µM)
Activity [24]: 420%
Activity [1]: 660%
logD [20]: 3.7
inhibition (Mus musculus [25]): Active
Ratio [26]: 5.6

CCOc1ccc(Cl)cc1NC(=O)C1C(c2ccc(S(N)(=O)=O)cc2)C1(CC)CC (centres undefined)
Activity [1]: Active

COc1ccc(Cl)cc1NCC1C(c2ccc(S(=O)(=O)NN)cc2)C1(C)C (racemic)
Activity [1]: 130%

CC1(C)C(CNC2CCCCC2)C1c1ccc(S(N)(=O)=O)cc1 (racemic)
Activity [1]: < 100%

CC1(C)C(CNc2ccc(N3CCOCC3)cc2)C1c1ccc(S(N)(=O)=O)cc1 (racemic)
Activity [1]: < 100%

CC1(C)C(CNc2cncc(F)c2)C1c1ccc(S(N)(=O)=O)cc1 (racemic)
Activity [1]: 3000%
